The values that follow come from ChEMBL document CHEMBL2086383, “Antitumor agents. 293. Nontoxic dimethyl-4,4'-dimethoxy-5,6,5',6'-dimethylenedioxybiphenyl-2,2'-dicarboxylate (DDB) analogues chemosensitize multidrug-resistant cancer cells to clinical anticancer drugs” (J Med Chem, 2012).

Type in all cases: cell-based
One data set has as its system KB. Description: Antiproliferative activity against human KB cells after 72 hrs by SRB assay. The following applies: for pIC50: Homo sapiens, KB; for Activity: human, kb. The method, boiled down:
(§1)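 SRB assay. Cells at 3–5 × 10^3/well were exposed to a range of sample concentrations for 72 h. They were fixed in 50% TCA for 30 min, stained with 0.04% SRB for 30 min, and the dye was dissolved in 10 mM Tris base. Absorbance read at 515 nm. Medium was RPMI 1640 with 10% FBS at 37 °C, 5% CO2. KBvin cells were kept in 100 nM vincristine.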
(In general: Sulforhodamine B stains cellular protein and so reports cell mass.)

In data set [1] the test system is KBVIN. In words: Inhibition of P-gp-mediated multidrug-resistance in human KBVIN cells assessed as […] of paclitaxel-induced cell survival rate at 10 uM after 72 hrs by SRB assay.
For the next data set, the system named is DU-145. Description: Antiproliferative activity against human DU145 cells after 72 hrs by SRB assay. The following applies: for pIC50: Homo sapiens, DU-145, 72 h; for Activity: human, du-145, 72 h. In short, it runs like this: as §1
Data set [2] is described as follows: Antiproliferative activity against human multidrug-resistant KBVIN cells after 72 hrs by SRB assay. The following applies: for pIC50: Homo sapiens, KBVIN; for Activity: human, kbvin. The method, boiled down:
as §1

The next data set relates to A549. In words: Antiproliferative activity against human A549 cells after 72 hrs by SRB assay. The following applies: for pIC50: Homo sapiens, A549, 72 h; for Activity: human, a549, 72 h. In short, it runs like this: as §1
In data set [3] the test system is KBVIN. In words: Inhibition of P-gp-mediated multidrug-resistance in human KBVIN cells assessed as fold decrease in doxorubicin IC50 for cytotoxic activity at 10 uM after 72 hrs by SRB assay relative to control. In short, it runs like this:
(§2)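 KBvin cells were exposed to graded concentrations of anticancer drug (doxorubicin, paclitaxel or vincristine), alone or with 10 μM test compound, for 72 h. Growth was read by SRB assay. IC50 was found by log-linear interpolation. Reversal fold = IC50 (drug alone) / IC50 (drug + compound). Verapamil was the positive control. Each experiment was run at least three times.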

The test system of data set [4] is KBVIN. Description: Inhibition of P-gp-mediated multidrug-resistance in human KBVIN cells assessed as paclitaxel-induced cytotoxicity at 10 uM after 72 hrs by SRB assay. The method, boiled down: as §2
For data set [5], the system named is KBVIN. Description: Inhibition of P-gp-mediated multidrug-resistance in human KBVIN cells assessed as fold decrease in paclitaxel IC50 for cytotoxic activity at 10 uM after 72 hrs by SRB assay relative to control. In short, it runs like this: as §2
The test system of data set [6] is KBVIN. Description: Inhibition of P-gp-mediated multidrug-resistance in human KBVIN cells assessed as vincristine-induced cytotoxicity at 10 uM after 72 hrs by SRB assay. The method, boiled down: as §2
Data set [7] concerns KBVIN. Description: Inhibition of P-gp-mediated multidrug-resistance in human KBVIN cells assessed as doxorubicin-induced cytotoxicity at 10 uM after 72 hrs by SRB assay. In short, it runs like this:
as §2

In data set [8] the test system is KBVIN. Description: Inhibition of P-gp-mediated multidrug-resistance in human KBVIN cells assessed as fold decrease in vincristine IC50 for cytotoxic activity at 10 uM after 72 hrs by SRB assay relative to control. The method, boiled down: as §2
Data set [9] deals with T1, ATP-dependent translocase ABCB1 (Homo sapiens, UniProt P08183). In words: Inhibition of P-gp over expressed in human multidrug-resistant KBVIN cells assessed as intracellular accumulation of doxorubicin at 10uM after 3 hrs by fluorescence microplate reader analysis relative to control. The method, boiled down:
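KBvin cells at 5 × 10^3/well were pretreated with compound for 1 h, then given doxorubicin (10 μM final) for 3 h. Cells were washed with ice-cold PBS and lysed in 1% SDS/PBS. Verapamil or CsA served as positive control.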

Data set [10] relates to KBVIN. In words: (§3) Inhibition of P-gp-mediated multidrug-resistance in human KBVIN cells assessed as paclitaxel-induced cytotoxicity after 72 hrs by SRB assay. In short, it runs like this:
(§4)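 KBvin cells were cultured with 100 nM paclitaxel plus a range of compound concentrations. Growth was read by SRB, and the EC50 of reversal was derived. Verapamil was the comparator.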

The nature of data set [11]: as §3. In short, it runs like this: as §4
In data set [12] the target is T1, ATP-dependent translocase ABCB1. Description: Inhibition of P-gp over expressed in human multidrug-resistant KBVIN cells after 10 mins by calcein AM accumulation assay. In short, it runs like this: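 KBvin cells at 5 × 10^3/well were pretreated with samples for 1 h, then given calcein-AM (1 μM final) for 10 min. Cells were washed with ice-cold PBS and lysed in 1% SDS/PBS. Calcein fluorescence read at Ex 494/Em 517 nm. Verapamil or CsA served as positive control.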

The subject of data set [13] is NIH3T3. Description: Inhibition of human P-gp-mediated multidrug-resistance in mouse NIH3T3 MDR cells assessed as potentiation of in paclitaxel-induced cytotoxic activity at 10 uM after 72 hrs by SRB assay. The following applies: human P-gp expressed in mouse cells.
The subject of data set [14] is NIH3T3. Description: Inhibition of human P-gp-mediated multidrug-resistance in mouse NIH3T3 MDR cells assessed as potentiation of in vincristine-induced cytotoxic activity at 10 uM after 72 hrs by SRB assay. The following applies: Mus musculus cells expressing human P-gp.

pEC50, pIC50: −log10 of the molar value. The source made the active and inactive calls. No cut-off for these calls is given here.

What is called pIC50 is the negative decadic logarithm of the IC50, by convention in mol/L. A higher pIC50 goes with a low IC50. Broadly, the pEC50 is the EC50 on a negative log10 scale, so that one unit is a factor of ten.

T1 sequence (P08183 whole entry): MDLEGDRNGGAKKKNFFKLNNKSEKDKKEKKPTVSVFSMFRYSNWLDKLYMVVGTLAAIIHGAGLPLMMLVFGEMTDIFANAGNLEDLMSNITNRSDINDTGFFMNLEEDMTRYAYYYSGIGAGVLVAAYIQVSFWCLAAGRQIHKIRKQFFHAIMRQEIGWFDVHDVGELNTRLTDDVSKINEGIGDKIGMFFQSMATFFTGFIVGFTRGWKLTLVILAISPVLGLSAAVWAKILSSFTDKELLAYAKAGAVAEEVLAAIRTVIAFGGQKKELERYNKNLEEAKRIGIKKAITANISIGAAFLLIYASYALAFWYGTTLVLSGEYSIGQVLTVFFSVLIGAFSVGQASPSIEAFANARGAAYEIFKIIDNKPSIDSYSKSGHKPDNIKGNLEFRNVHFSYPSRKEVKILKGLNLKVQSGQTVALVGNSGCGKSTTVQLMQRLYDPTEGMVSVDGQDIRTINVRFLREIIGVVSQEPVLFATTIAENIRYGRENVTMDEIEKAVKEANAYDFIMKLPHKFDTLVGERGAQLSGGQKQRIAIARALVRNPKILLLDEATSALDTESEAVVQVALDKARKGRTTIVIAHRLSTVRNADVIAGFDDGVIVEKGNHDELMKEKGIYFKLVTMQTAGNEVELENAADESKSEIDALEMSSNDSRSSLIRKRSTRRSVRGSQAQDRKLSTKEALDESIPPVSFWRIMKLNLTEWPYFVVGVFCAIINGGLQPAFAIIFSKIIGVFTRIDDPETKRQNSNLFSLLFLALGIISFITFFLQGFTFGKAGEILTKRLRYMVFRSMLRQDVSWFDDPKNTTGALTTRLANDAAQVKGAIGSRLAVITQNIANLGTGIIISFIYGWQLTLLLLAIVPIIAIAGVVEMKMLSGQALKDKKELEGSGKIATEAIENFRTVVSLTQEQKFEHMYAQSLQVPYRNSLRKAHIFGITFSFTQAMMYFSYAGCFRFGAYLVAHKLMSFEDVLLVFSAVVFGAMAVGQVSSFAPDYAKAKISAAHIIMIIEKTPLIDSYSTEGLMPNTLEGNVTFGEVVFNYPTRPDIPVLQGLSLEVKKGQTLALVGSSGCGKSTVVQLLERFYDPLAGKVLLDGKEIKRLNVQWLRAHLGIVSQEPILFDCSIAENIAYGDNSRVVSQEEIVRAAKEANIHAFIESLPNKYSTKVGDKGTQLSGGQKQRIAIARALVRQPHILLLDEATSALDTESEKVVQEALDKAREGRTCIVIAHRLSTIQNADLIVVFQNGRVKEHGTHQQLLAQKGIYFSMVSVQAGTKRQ

In the case of `COc1cc(COC(=O)c2ccc(C(F)(F)F)nc2)c(-c2c(COC(=O)c3ccc(C(F)(F)F)nc3)cc(OC)c3c2OCO3)c2c1OCO2`, the pIC50 (in the data set with KB; in the data set on DU-145; in data set [2]; with A549) was less than 4.00 in each case. For the same compound, the inhibition entry with KBVIN [1] was “inactive”.
Turning to `COc1ccc(CCN(C)CCCC(C#N)(c2ccc(OC)c(OC)c2)C(C)C)cc1OC` (stereo not drawn), the fold change (FC) in the data set with KBVIN [3] was 9; with KBVIN [5], 31; in the data set on KBVIN [8] it was 109; in data set [9] it was 1.2. In addition, the result in the data set with KBVIN [4], in the data set with KBVIN [6] and with KBVIN [7] was Active.
For `COC(=O)c1c(I)c(OC)c2c(c1-c1c3c(c(OC)c(I)c1C(=O)OC)OCO3)OCO2`, the pIC50 (in the data set with KB; in the data set on DU-145; in data set [2]; in the data set on A549) was less than 4.00 in each case. Besides, the inhibition result in the data set with KBVIN [1] is “inactive”.
For `COc1cc(COC(=O)c2ccc([N+](=O)[O-])cc2)c(-c2c(COC(=O)c3ccc([N+](=O)[O-])cc3)cc(OC)c3c2OCO3)c2c1OCO2`, the pIC50 (with KB; with DU-145; in data set [2]; with A549) was less than 4.00 each time. Moreover, the inhibition result with KBVIN [1] is “inactive”.
Take `COC(=O)c1c(Br)c(OC)c2c(c1-c1c3c(c(OC)c(Br)c1C(=O)OC)OCO3)OCO2`: the pIC50 (in the data set with KB; with DU-145; in data set [2]; in the data set with A549) was less than 4.00 in each case. Moreover, the inhibition entry in the data set with KBVIN [1] was “inactive”.
On to `COc1c(Br)c(CO)c(-c2c3c(c(OC)c(Br)c2C(=O)O)OCO3)c2c1OCO2`, for which the pIC50 (in the data set on KB; with DU-145; in data set [2]; in the data set with A549) was less than 4.00 throughout. Further, in the data set on KBVIN [1], the inhibition result is “inactive”.
Consider `COc1cc(COC(=O)c2ccc(C#N)cc2)c(-c2c(COC(=O)c3ccc(C#N)cc3)cc(OC)c3c2OCO3)c2c1OCO2`, for which the pIC50 (in the data set on KB; with DU-145; in data set [2]; in the data set with A549) was less than 4.00 in each case. In the data set on KBVIN [1], the inhibition entry is “inactive”.
Consider `COc1cc(COC(C)=O)c(-c2c(COC(C)=O)cc(OC)c3c2OCO3)c2c1OCO2`, for which the pIC50 (in the data set with KB; in the data set on DU-145; in data set [2]; with A549) was less than 4.00 throughout. The inhibition entry in the data set on KBVIN [1] is “inactive”.
On to `COc1cc(COC(=O)c2ccc3c(c2)OCO3)c(-c2c(COC(=O)c3ccc4c(c3)OCO4)cc(OC)c3c2OCO3)c2c1OCO2`, for which the pIC50 (in the data set on KB; in the data set on DU-145; in [2]; in the data set with A549) was less than 4.00 in each case. In addition, the inhibition result in the data set with KBVIN [1] was “inactive”.
Take `CCCC(=O)OCc1c(Br)c(OC)c2c(c1-c1c(COC(=O)CCC)c(Br)c(OC)c3c1OCO3)OCO2`: the Activity entry (in the data set on KB; with DU-145; in [2]; in the data set with A549) was “Toxic” in each case. In addition, the inhibition result with KBVIN [1] was “inactive”.
Consider `COc1cc(C(=O)OCc2cc(OC)c3c(c2-c2c(COC(=O)c4cc(OC)c(OC)c(OC)c4)cc(OC)c4c2OCO4)OCO3)cc(OC)c1OC`, for which the fold change (FC) in the data set on KBVIN [3] was determined as 23; with KBVIN [5], 222; with KBVIN [8], 566; in data set [9] it was 1.2. For the same compound, the pIC50 (with KB; in the data set on DU-145; in [2]; with A549) was less than 4.00 in each case. For the same compound, the inhibition result in the data set on KBVIN [10] was “Dose-dependent effect”. The pEC50 in [11] was 5.73. Moreover, the outcome in the data set with KBVIN [4], in the data set on KBVIN [6] and with KBVIN [7] was Active. The “inhibition (INH)” value in data set [12] is “Dose-dependent effect”. Also, the inhibition result in the data set on NIH3T3 [13] and in the data set with NIH3T3 [14] was “Active” throughout.
On to `COc1cc(COC(=O)c2ccc3ccccc3n2)c(-c2c(COC(=O)c3ccc4ccccc4n3)cc(OC)c3c2OCO3)c2c1OCO2`, for which the Activity result (in the data set on KB; with DU-145; in data set [2]; in the data set on A549) was “Toxic” each time. Also, in the data set with KBVIN [1], the inhibition entry was “Active”.
In the case of `COc1c(Br)c(CO)c(-c2c(CO)c(Br)c(OC)c3c2OCO3)c2c1OCO2`, the pIC50 (with KB; with DU-145; in data set [2]; in the data set on A549) was less than 4.00 throughout. For the same compound, the inhibition result in the data set with KBVIN [1] is “inactive”.
In the case of `CCCC(C)C(=O)OCc1cc(OC)c2c(c1-c1c(COC(=O)C(C)CCC)cc(OC)c3c1OCO3)OCO2` (racemic), the fold change (FC) came to 31 with KBVIN [3], 25 in the data set with KBVIN [5], 53 with KBVIN [8] and 1.2 in [9]. The pIC50 (in the data set on KB; in the data set on DU-145; in data set [2]; with A549) was less than 4.00 in each case. The inhibition result in the data set with NIH3T3 [13] and with NIH3T3 [14] was “Active” in each case.
With `CCCCCCCCCCCC(=O)OCc1cc(OC)c2c(c1-c1c(COC(=O)CCCCCCCCCCC)cc(OC)c3c1OCO3)OCO2`, the pIC50 (in the data set with KB; in the data set with DU-145; in data set [2]; with A549) was less than 4.00 throughout. The inhibition entry in the data set on KBVIN [1] is “inactive”.
As for `CCC(=O)OCc1cc(OC)c2c(c1-c1c(COC(=O)CC)cc(OC)c3c1OCO3)OCO2`, the fold change (FC) in the data set on KBVIN [3] was 4; in the data set with KBVIN [5], 12; in the data set on KBVIN [8], 31; in data set [9], 1.2. Besides, the pIC50 (with KB; with DU-145; in data set [2]; in the data set with A549) was less than 4.00 each time. Besides, the inhibition entry in the data set with NIH3T3 [13] and with NIH3T3 [14] was “Active” in each case.
`COc1cc(COC(=O)CCC(=O)O)c(-c2c(COC(=O)CCC(=O)O)cc(OC)c3c2OCO3)c2c1OCO2`: the pIC50 (with KB; in the data set with DU-145; in [2]; in the data set with A549) was less than 4.00 throughout. Also, in the data set with KBVIN [1], the inhibition result is “inactive”.
With `COc1cc(CO)c(-c2c(CO)cc(OC)c3c2OCO3)c2c1OCO2`, the pIC50 (with KB; with DU-145; in [2]; in the data set on A549) was less than 4.00 each time. The inhibition result in the data set on KBVIN [1] was “inactive”.
For `COc1c2c(c3c(c1Br)c(=O)oc(=O)c1c(Br)c(OC)c4c(c13)OCO4)OCO2`, the pIC50 (in the data set with KB; in the data set with DU-145; in data set [2]; in the data set on A549) was less than 4.00 in each case. The inhibition result in the data set on KBVIN [1] is “inactive”.
`COc1cc(COC(=O)C2CCCC2)c(-c2c(COC(=O)C3CCCC3)cc(OC)c3c2OCO3)c2c1OCO2`: the fold change (FC) with KBVIN [3] is 23; in the data set on KBVIN [5], 20; in the data set with KBVIN [8], 310; in data set [9] it was 1.2. Moreover, the pIC50 (in the data set with KB; in the data set on DU-145; in data set [2]; with A549) was less than 4.00 each time. The inhibition entry in the data set on NIH3T3 [13] and in the data set with NIH3T3 [14] was “Active” each time.
